According to publication PMC9463588 (The Journal of Biological Chemistry, 2022):
Numbering of substitutions follows the chain as printed. In names and notes the source's numbering stands. Entries after “also recorded” stand apart in the source; their conditions may differ. Like-named read-outs stand apart in the source and are kept apart here.

T1: human CYP8B1 (Homo sapiens, UniProt Q9UNU6)
T1 sequence (Q9UNU6 26-501 limits assumed): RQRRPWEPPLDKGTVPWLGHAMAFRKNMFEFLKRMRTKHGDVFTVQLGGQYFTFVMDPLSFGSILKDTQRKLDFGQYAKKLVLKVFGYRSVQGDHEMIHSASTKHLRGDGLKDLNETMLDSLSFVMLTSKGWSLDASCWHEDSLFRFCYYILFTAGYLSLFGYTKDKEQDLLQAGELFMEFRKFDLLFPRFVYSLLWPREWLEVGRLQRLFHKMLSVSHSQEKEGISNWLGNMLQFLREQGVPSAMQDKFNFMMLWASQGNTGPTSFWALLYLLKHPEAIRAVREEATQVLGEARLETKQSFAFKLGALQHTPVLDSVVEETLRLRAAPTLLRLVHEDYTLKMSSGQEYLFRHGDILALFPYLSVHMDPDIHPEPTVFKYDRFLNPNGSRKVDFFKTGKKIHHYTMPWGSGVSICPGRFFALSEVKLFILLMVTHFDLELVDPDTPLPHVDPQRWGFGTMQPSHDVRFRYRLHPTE

T2: CYP8B1 W281F (Homo sapiens, UniProt Q9UNU6, W281F)
T2 sequence (Q9UNU6 26-501 W281F limits assumed): T1 sequence (Q9UNU6 26-501 limits assumed) with W256F

B1: CYP8B1 W281F (Homo sapiens; W281F) (protein)
chain: T1 sequence (Q9UNU6 26-501 limits assumed) with W256F
B2: human CYP8B1 (Homo sapiens) (protein)
chain: T1 sequence (Q9UNU6 26-501 limits assumed)

Legend:
human CYP8B1 [1] = molecular target: T1, human CYP8B1; assay: Ligand-binding assay by shift of the heme Soret peak, wild type CYP8B1; conditions: for Shift in Soret peak: spectral binding type, wild type CYP8B1; for Kd / KD: azoles, single site binding fit, interval in parentheses
Method in brief: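 Recombinant human CYP8B1 was expressed in E. coli with groES-groEL co-expression and purified by Ni-NTA and cation-exchange chromatography. Ligand was titrated into 1 μM enzyme in 50 mM potassium phosphate with 20% glycerol, in a 1 cm cuvette; azoles were dissolved in DMSO. The Soret shift (local absorbance maximum minus minimum) was plotted against concentration and fitted to a single-site specific binding equation, in triplicate.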

CYP8B1 W281F = molecular target: T2, CYP8B1 W281F; assay: Ligand-binding assay by shift of the heme Soret peak, CYP8B1 W281F mutant
[2] = cited from earlier work
human CYP8B1 [3] = molecular target: T1, human CYP8B1; assay: CYP8B1 inhibition assays; type: biochemical; conditions: activity remaining vs control without inhibitor, 80 μM inhibitor
Method in brief: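 Test compound at 80 μM was added to the kinetic assay: 0.01 μM CYP8B1 and 0.06 μM human P450 reductase in 50 mM potassium phosphate pH 7.4 with 20% glycerol, preincubated 10 min at room temperature. Substrate 7α-hydroxycholest-4-en-3-one was added, 200 μM NADPH started the reaction at 37 °C, and chloroform stopped it. The 12α-hydroxy product was measured by HPLC-UV at 240 nm. Activity is % of an inhibitor-free control; duplicate or triplicate.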

[4] = substrate: CC(C)CCC[C@@H](C)[C@H]1CC[C@H]2[C@@H]3[C@H](O)CC4=CC(=O)CC[C@]4(C)[C@H]3CC[C@]12C; type: biochemical, human; conditions: other: W281F mutant, 95% CI; pH 7.4
[5] = substrate: CC(C)CCC[C@@H](C)[C@H]1CC[C@H]2[C@@H]3[C@H](O)CC4=CC(=O)CC[C@]4(C)[C@H]3CC[C@]12C; type: biochemical, human; conditions: other: wild type CYP8B1, 95% CI; pH 7.4

| Molecule | Shift in Soret peak (human CYP8B1 [1]) | Kd (human CYP8B1 [1]) | Turnover at 80 μM (%) (human CYP8B1 [3]) | KD (human CYP8B1 [1]) | other results |
| --- | --- | --- | --- | --- | --- |
| CC(C)CCC[C@@H](C)[C@H]1CC[C@H]2[C@@H]3[C@H](O)CC4=CC(=O)CC[C@]4(C)[C@H]3CC[C@]12C [7α-hydroxycholest-4-en-3-one] | type I | – | – | – | Kd (CYP8B1 W281F): 34.3 nM |
| C[C@H](CCC(=O)O)[C@H]1CC[C@H]2[C@@H]3[C@H](O)C[C@@H]4C[C@H](O)CC[C@]4(C)[C@H]3C[C@H](O)[C@]12C [Cholic acid] | – | – | – | – | critical micellar concentration [2]: ~50 µM |
| Clc1ccccc1C(c1ccccc1)(c1ccccc1)n1ccnc1 [Clotrimazole] | Type II | 1600 nM | 6.8% | – | – |
| Clc1ccc(COC(Cn2ccnc2)c2ccc(Cl)cc2Cl)cc1 (centres unmarked) [Econazole] | Type II | 57 nM | 1.7% | submicromolar | – |
| OC(Cn1cncn1)(Cn1cncn1)c1ccc(F)cc1F [Fluconazole] | None | – | 95% | – | Shift in Soret peak (human CYP8B1 [1]; listed as fluconazole): did not induce a shift; also recorded: no binding |
| CC(=O)N1CCN(c2ccc(OCC3COC(Cn4ccnc4)(c4ccc(Cl)cc4Cl)O3)cc2)CC1 (centres unmarked) [Ketoconazole] | Type II | 1300 nM | 16% | micromolar | – |
| Clc1cccc(C(c2ccc3[nH]cnc3c2)n2ccnc2)c1 (centres unmarked) [Liarozole] | Type II | 1300 nM | 30% | – | – |
| Clc1ccc(COC(Cn2ccnc2)c2ccc(Cl)cc2Cl)c(Cl)c1 (centres unmarked) [Miconazole] | Type II | 98 nM | 0.75% | submicromolar | Turnover at 80 μM (%) (human CYP8B1 [3]; listed as miconazole): less than 1% |
| Clc1ccc(C(Cn2ccnc2)OCc2ccsc2Cl)c(Cl)c1 (centres unmarked) [Tioconazole] | Type II | 210 nM | 1.4% | submicromolar | – |
| B1 | – | – | – | – | Km [4]: 0.54 µM; kcat [4]: 0.02 s⁻¹; kcat/Km [4]: 2.2 μM^−^1min^−1 |
| B2 | – | – | – | – | Km [5]: 0.5 µM; kcat [5]: 0.123 s⁻¹; kcat/Km [5]: 14.7 μM^−^1min^−1 |
